Assay results taken from ChEMBL document CHEMBL3351699, “Diarylthiazole: an antimycobacterial scaffold potentially targeting PrrB-PrrA two-component system” (J Med Chem, 2014).
In brackets after ≈: the same amount, converted by molar mass. Activity calls are given as the source filed them. The rule behind the calls is not given here.

Legend:
[1] = system: Mycobacterium tuberculosis; experiment: Induction of fumarate reductase gene expression in Mycobacterium tuberculosis H37Rv ATCC 27294 at 7.5 ug/mL incubated for 4 hrs by DNA microarray analysis; format: functional, organism-based
Summary of the method: (§1)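 Total RNA was isolated from compound-treated Mtb cultures and hybridised on DNA microarrays, with RNA from an untreated Mtb culture as the control.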

[2] = system: Mycobacterium tuberculosis; experiment: Reduction in aminoacyl t-RNA synthetases gene expression in Mycobacterium tuberculosis H37Rv ATCC 27294 at 7.5 ug/mL incubated for 4 hrs by DNA microarray analysis; format: functional, organism-based; summary of the method: as §1
[3] = system: Mycobacterium tuberculosis; experiment: Bactericidal activity against Mycobacterium tuberculosis H37Rv ATCC 27294 after 5 days by microdilution method; format: functional; conditions: H37Rv ATCC 27294, 120 h
[4] = Solubility of the compound; format: physicochemical
[5] = system: Mycobacterium tuberculosis; experiment: Reduction in sigma factors gene expression in Mycobacterium tuberculosis H37Rv ATCC 27294 at 7.5 ug/mL incubated for 4 hrs by DNA microarray analysis; format: functional, organism-based; summary of the method: as §1
[6] = system: Mycobacterium tuberculosis; experiment: Induction of oxido-reductases gene expression in Mycobacterium tuberculosis H37Rv ATCC 27294 at 7.5 ug/mL incubated for 4 hrs by DNA microarray analysis; format: functional, organism-based; summary of the method: as §1
[7] = system: Mycobacterium tuberculosis; experiment: Induction of anaerobic state electron transport chain maintenance related gene expression in Mycobacterium tuberculosis H37Rv ATCC 27294 at 7.5 ug/mL incubated for 4 hrs by DNA microarray analysis; format: functional, organism-based; summary of the method: as §1
[8] = system: Mycobacterium tuberculosis; experiment: Reduction in protein synthesis related gene expression in Mycobacterium tuberculosis H37Rv ATCC 27294 at 7.5 ug/mL incubated for 4 hrs by DNA microarray analysis; format: functional, organism-based; summary of the method: as §1
[9] = system: Mycobacterium tuberculosis; experiment: Induction of fatty acid metabolism related gene expression in Mycobacterium tuberculosis H37Rv ATCC 27294 at 7.5 ug/mL incubated for 4 hrs by DNA microarray analysis; format: functional, organism-based; summary of the method: as §1
[10] = system: Mycobacterium tuberculosis; experiment: Induction of prrA gene expression in Mycobacterium tuberculosis H37Rv ATCC 27294 at 7.5 ug/mL incubated for 4 hrs by DNA microarray analysis; format: functional
Summary of the method: (§2)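 Total RNA was isolated from treated Mtb cells and analysed by DNA microarray. RNA from an untreated Mtb culture served as the control, and expression was reported as mean fold change relative to that untreated control.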

[11] = system: Mycobacterium tuberculosis; experiment: Induction of cytochrome ubiquinol oxidase gene expression in Mycobacterium tuberculosis H37Rv ATCC 27294 at 7.5 ug/mL incubated for 4 hrs by DNA microarray analysis; format: functional, organism-based; summary of the method: as §1
[12] = system: Mycobacterium tuberculosis; experiment: Induction of prrB gene expression in Mycobacterium tuberculosis H37Rv ATCC 27294 at 7.5 ug/mL incubated for 4 hrs by DNA microarray analysis; format: functional; summary of the method: as §2
[13] = molecular target: T1, Enoyl-[acyl-carrier-protein] reductase [NADH] (Mycobacterium tuberculosis, UniProt P9WGR1); experiment: Inhibition of Mycobacterium tuberculosis InhA using NADH and dodecyl coA substrate by LC-MS/MS method
T1 sequence (P9WGR1 whole entry): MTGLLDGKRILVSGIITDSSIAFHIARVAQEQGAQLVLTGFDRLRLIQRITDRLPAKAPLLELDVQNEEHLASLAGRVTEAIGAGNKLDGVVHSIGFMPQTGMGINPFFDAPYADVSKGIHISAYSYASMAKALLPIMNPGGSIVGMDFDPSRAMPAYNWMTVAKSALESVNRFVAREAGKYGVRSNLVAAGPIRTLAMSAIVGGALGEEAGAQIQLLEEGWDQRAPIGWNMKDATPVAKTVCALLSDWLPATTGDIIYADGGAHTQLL

[14] = system: Mycobacterium tuberculosis; experiment: Antimicrobial activity against Mycobacterium tuberculosis H37Rv ATCC 27294 assessed as reduction in bacterial count relative to untreated control; format: functional
Summary of the method: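 About 10⁶ Mtb cells/mL exposed to compound for 10 days; viable count read as Log₁₀ CFU/mL reduction versus untreated controls.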

[15] = system: Mycobacterium tuberculosis; experiment: Reduction in RNA metabolism related gene expression in Mycobacterium tuberculosis H37Rv ATCC 27294 at 7.5 ug/mL incubated for 4 hrs by DNA microarray analysis; format: functional, organism-based; summary of the method: as §1
[16] = system: Mycobacterium tuberculosis; experiment: Reduction in RNA polymerase subunits gene expression in Mycobacterium tuberculosis H37Rv ATCC 27294 at 7.5 ug/mL incubated for 4 hrs by DNA microarray analysis; format: functional, organism-based; summary of the method: as §1
[17] = system: Mycobacterium tuberculosis; experiment: Ratio of MBC for Mycobacterium tuberculosis H37Rv ATCC 27294 to MIC for Mycobacterium tuberculosis H37Rv ATCC 27294; format: functional
[18] = system: Mycobacterium tuberculosis; experiment: Induction of nitrate reductase gene expression in Mycobacterium tuberculosis H37Rv ATCC 27294 at 7.5 ug/mL incubated for 4 hrs by DNA microarray analysis; format: functional, organism-based; summary of the method: as §1
[19] = system: Mycobacterium tuberculosis; experiment: Antimicrobial activity against Mycobacterium tuberculosis H37Rv ATCC 27294 assessed as growth inhibition after 5 days by microdilution method; format: functional; conditions: H37Rv ATCC 27294, 120 h
[20] = system: Mycobacterium tuberculosis; experiment: Antimicrobial activity against Mycobacterium tuberculosis H37Rv ATCC 27294 infected in human THP1 cells assessed as reduction in bacterial count at 2 times MIC relative to untreated control; format: functional, THP-1
[21] = system: Mycobacterium tuberculosis; experiment: Reduction in ribosomal protein synthesis related gene expression in Mycobacterium tuberculosis H37Rv ATCC 27294 at 7.5 ug/mL incubated for 4 hrs by DNA microarray analysis; format: functional, organism-based; summary of the method: as §1

## CCCc1cc(-c2nc(-c3ccncc3)cs2)ccn1
[1]
  Activity: Active
[2]
  Activity: Active
[3]
  MBC: 0.8 µg/mL (≈ 2.84 µM)
[4]
  solubility: 91.5 µM (≈ 25.7 µg/mL)
[5]
  Activity: Active
[6]
  Activity: Active
[7]
  Activity: Active
[8]
  Activity: Active
[9]
  Activity: Active
[10]
  fold change (FC): 0.7
[11]
  Activity: Active
[12]
  fold change (FC): 0.7
[13]
  IC50: > 50 µM
[14]
  log10CFU/ml: 3
[15]
  Activity: Active
[16]
  Activity: Active
[17]
  Ratio: 2
[18]
  Activity: Active
[19]
  MIC80: 0.4 µg/mL (≈ 1.42 µM)
[20]
  log10CFU/ml: 1.5
[21]
  Activity: Active
